Assay results reported in ChEMBL document CHEMBL3526106, “Cytochrome P450 regulation by α-tocopherol in Pxr-null and PXR-humanized mice” (Drug Metab Dispos, 2013).

Key:
Design in all cases: dose 500 mg/kg
[1] = test system: Mus musculus; assay: Induction of Cyp3a11 gene expression in male PXR null mouse liver at 500 mg/kg for 7 to 14 days dosed through vitamin E-deficient base diet by qPCR method; assay type: ADME, organism-based; details: in vivo, po
Procedure, shortened: (§1)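 Male mice on vitamin E deficient diet, switched at eight weeks to the same diet with 500 mg/kg DL-α-tocopheryl acetate (controls kept deficient); killed at nine or 10 weeks, livers flash frozen. Hepatic mRNA by SYBR Green qPCR with 25 ng cDNA and 150 nM primers, triplicate reactions; comparative threshold cycle method against β-actin, fold change versus deficient diet; mean ± SEM, two-tailed t-test.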

[2] = test system: Mus musculus; assay: Induction of Cyp4f16 gene expression in male PXR null mouse liver at 500 mg/kg for 7 to 14 days dosed through vitamin E-deficient base diet by qPCR method; assay type: ADME, organism-based; details: in vivo, po
Procedure, shortened: (§2)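 Male mice (wild-type, Pxr-null, hPXR; NCI-bred) on vitamin E-deficient diet from 3 weeks of age; at 8 weeks half switched to same base diet supplemented with 500 mg/kg DL-α-tocopheryl acetate, rest kept deficient. Livers harvested at 9 and 10 weeks. qPCR: 25 ng cDNA, 150 nM each primer, SYBR Green, triplicate; comparative Ct vs β-actin; fold change enriched vs deficient diet; mean ± SEM, two-tailed unpaired t-test.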

[3] = test system: Mus musculus; assay: Effect on Ugt1a1 gene expression in male PXR-humanized mouse liver at 500 mg/kg for 7 to 14 days dosed through vitamin E-deficient base diet by qPCR method; assay type: ADME, organism-based; details: in vivo, po; procedure, shortened: as §1
[4] = test system: Mus musculus; assay: Effect on Ugt1a6a gene expression in male PXR null mouse liver at 500 mg/kg for 7 to 14 days dosed through vitamin E-deficient base diet by qPCR method; assay type: ADME, organism-based; details: in vivo, po; procedure, shortened: as §1
[5] = test system: Mus musculus; assay: Effect on Ugt2b34 gene expression in male PXR-humanized mouse liver at 500 mg/kg for 7 to 14 days dosed through vitamin E-deficient base diet by qPCR method; assay type: ADME, organism-based; details: in vivo, po; procedure, shortened: as §1
[6] = test system: Mus musculus; assay: Induction of Cyp2c39 gene expression in male PXR null mouse liver at 500 mg/kg for 7 to 14 days dosed through vitamin E-deficient base diet by qPCR method; assay type: ADME, organism-based; details: in vivo, po; procedure, shortened: as §1
[7] = test system: Mus musculus; assay: Drug metabolism in male PXR-humanized mouse assessed as urinary alpha-carboxyethylhydroxychroman glucuronide level at 500 mg/kg for 7 to 14 days dosed through vitamin E-deficient base diet by UPLC-ESI-QTOFMS method based metabolomics analysis; assay type: ADME, organism-based, Urine; details: in vivo, po
Procedure, shortened: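 Male mice from three weeks of age on vitamin E deficient diet; at eight weeks, 24 h predose urine in metabolic cages, then half switched to the same diet supplemented with 500 mg/kg DL-α-tocopheryl acetate. 24 h urine collected at nine and 10 weeks. Urinary metabolites quantitated by UPLC-MRM on triple-quadrupole MS against authentic standards and calibration curves, normalized to urinary creatinine (µmol/mmol creatinine); mean ± SEM, two-tailed unpaired t-test.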

[8] = test system: Mus musculus; assay: Effect on Ugt2b34 gene expression in male PXR null mouse liver at 500 mg/kg for 7 to 14 days dosed through vitamin E-deficient base diet by qPCR method; assay type: ADME, organism-based; details: in vivo, po; procedure, shortened: as §1
[9] = test system: Mus musculus; assay: Drug metabolism in male PXR-humanized mouse assessed as urinary alpha-carboxyethylhydroxychroman glycine level at 500 mg/kg for 7 to 14 days dosed through vitamin E-deficient base diet by UPLC-ESI-QTOFMS method based metabolomics analysis; assay type: ADME, organism-based, Urine; details: in vivo, po
[10] = test system: Mus musculus; assay: Effect on Ugt1a10 gene expression in wild type mouse liver at 500 mg/kg for 7 to 14 days dosed through vitamin E-deficient base diet by qPCR method; assay type: ADME, organism-based; details: in vivo, po; procedure, shortened: as §1
[11] = test system: Mus musculus; assay: Drug metabolism in male PXR null mouse assessed as urinary alpha-carboxyethylhydroxychroman glucuronide level at 500 mg/kg for 7 to 14 days dosed through vitamin E-deficient base diet by UPLC-ESI-QTOFMS method based metabolomics analysis; assay type: ADME, organism-based, Urine; details: in vivo, po
[12] = test system: Mus musculus; assay: Effect on Ugt1a7c gene expression in male PXR null mouse liver at 500 mg/kg for 7 to 14 days dosed through vitamin E-deficient base diet by qPCR method; assay type: ADME, organism-based; details: in vivo, po; procedure, shortened: as §1
[13] = test system: Mus musculus; assay: Effect on Ugt1a9 gene expression in male PXR null mouse liver at 500 mg/kg for 7 to 14 days dosed through vitamin E-deficient base diet by qPCR method; assay type: ADME, organism-based; details: in vivo, po; procedure, shortened: as §1
[14] = test system: Cyp2b10; assay: Induction of Cyp2b10 gene expression in wild type mouse liver at 500 mg/kg for 7 to 14 days dosed through vitamin E-deficient base diet by qPCR method; assay type: ADME, organism-based; details: po, read-out: FC; procedure, shortened: as §1
[15] = test system: Mus musculus; assay: Reduction in Cyp4a10 gene expression in PXR-humanized mouse liver at 500 mg/kg for 7 to 14 days dosed through vitamin E-deficient base diet by qPCR method; assay type: ADME, organism-based; details: in vivo, po; procedure, shortened: as §2
[16] = test system: Mus musculus; assay: Drug metabolism in male wild type mouse assessed as urinary alpha-carboxyethylhydroxychroman glucuronide level at 500 mg/kg for 7 to 14 days dosed through vitamin E-deficient base diet by UPLC-ESI-QTOFMS method based metabolomics analysis; assay type: ADME, organism-based, Urine; details: in vivo, po
[17] = test system: Mus musculus; assay: Induction of Cyp4f16 gene expression in male PXR-humanized mouse liver at 500 mg/kg for 7 to 14 days dosed through vitamin E-deficient base diet by qPCR method; assay type: ADME, organism-based; details: in vivo, po; procedure, shortened: as §2
[18] = test system: Mus musculus; assay: Drug metabolism in male PXR null mouse assessed as urinary alpha-carboxymethylbutylhydroxychroman glucuronide level at 500 mg/kg for 7 to 14 days dosed through vitamin E-deficient base diet by UPLC-ESI-QTOFMS method based metabolomics analysis; assay type: ADME, organism-based, Urine; details: in vivo, po
[19] = test system: Mus musculus; assay: Induction of Cyp4f14 gene expression in male PXR-humanized mouse liver at 500 mg/kg for 7 to 14 days dosed through vitamin E-deficient base diet by qPCR method; assay type: ADME, organism-based; details: in vivo, po; procedure, shortened: as §2
[20] = test system: Mus musculus; assay: Effect on Ugt1a6b gene expression in male PXR null mouse liver at 500 mg/kg for 7 to 14 days dosed through vitamin E-deficient base diet by qPCR method; assay type: ADME, organism-based; details: in vivo, po; procedure, shortened: as §1
[21] = test system: Mus musculus; assay: Effect on Ugt1a6a gene expression in wild type mouse liver at 500 mg/kg for 7 to 14 days dosed through vitamin E-deficient base diet by qPCR method; assay type: ADME, organism-based; details: in vivo, po; procedure, shortened: as §1
[22] = test system: Cyp2c55; assay: Induction of Cyp2c55 gene expression in male PXR null mouse liver at 500 mg/kg for 7 to 14 days dosed through vitamin E-deficient base diet by qPCR method; assay type: ADME, organism-based; details: po, read-out: FC; procedure, shortened: as §1
[23] = test system: Mus musculus; assay: Induction of Cyp2c39 gene expression in wild type mouse liver at 500 mg/kg for 7 to 14 days dosed through vitamin E-deficient base diet by qPCR method; assay type: ADME, organism-based; details: in vivo, po; procedure, shortened: as §1
[24] = test system: Mus musculus; assay: Effect on Ugt1a9 gene expression in wild type mouse liver at 500 mg/kg for 7 to 14 days dosed through vitamin E-deficient base diet by qPCR method; assay type: ADME, organism-based; details: in vivo, po; procedure, shortened: as §1
[25] = test system: Mus musculus; assay: Effect on Ugt1a6b gene expression in wild type mouse liver at 500 mg/kg for 7 to 14 days dosed through vitamin E-deficient base diet by qPCR method; assay type: ADME, organism-based; details: in vivo, po; procedure, shortened: as §1
[26] = test system: Mus musculus; assay: Induction of Cyp4f18 gene expression in male PXR null mouse liver at 500 mg/kg for 7 to 14 days dosed through vitamin E-deficient base diet by qPCR method; assay type: ADME, organism-based; details: in vivo, po; procedure, shortened: as §2
[27] = test system: Mus musculus; assay: Effect on Ugt2b5 gene expression in male PXR null mouse liver at 500 mg/kg for 7 to 14 days dosed through vitamin E-deficient base diet by qPCR method; assay type: ADME, organism-based; details: in vivo, po; procedure, shortened: as §1
[28] = test system: Mus musculus; assay: Induction of Cyp4f14 gene expression in male PXR null mouse liver at 500 mg/kg for 7 to 14 days dosed through vitamin E-deficient base diet by qPCR method; assay type: ADME, organism-based; details: in vivo, po; procedure, shortened: as §2
[29] = test system: Mus musculus; assay: Induction of Cyp4f18 gene expression in male PXR-humanized mouse liver at 500 mg/kg for 7 to 14 days dosed through vitamin E-deficient base diet by qPCR method; assay type: ADME, organism-based; details: in vivo, po; procedure, shortened: as §2

With `CC(=O)Oc1c(C)c(C)c2c(c1C)CCC(C)(CCCC(C)CCCC(C)CCCC(C)C)O2` (racemic) [alpha-TOCHOPHERYL ACETATE] the Activity [1] was “Not Active”, the Activity [2] was “Not Active” and the Activity [3] was “Not Active”. For the same compound, the Activity [4] was “Not Active”, the Activity [5] was “Not Active” and the Activity [6] was “Not Active”. For the same compound, the Drug metabolism [7] was “metabolite_detected”, the Activity [8] was “Not Active” and the Drug metabolism [9] was “metabolite_detected”. The Activity [10] was “Not Active”, the Drug metabolism [11] was “metabolite_detected” and the Activity [12] was “Not Active”. For the same compound, the Activity [13] was “Not Active”, the fold induction [14] was 7.3 and the “fold change (FC)” value [15] was 2.4. The Drug metabolism [16] was “metabolite_detected”, the Activity [17] was “Not Active” and the Drug metabolism [18] was “metabolite_detected”. For the same compound, the Activity [19] was “Not Active”, the Activity [20] was “Not Active” and the Activity [21] was “Not Active”. The fold induction [22] was 2.2, the Activity [23] was “Not Active” and the Activity [24] was “Not Active”. For the same compound, the Activity [25] was “Not Active”, the Activity [26] was “Not Active” and the Activity [27] was “Not Active”. The Activity [28] was “Not Active” and the Activity [29] was “Not Active”.
